# Results taken from ChEMBL document CHEMBL1156470, “Inhibition of the activation of multiple serine proteases with a cathepsin C inhibitor requires sustained exposure to prevent pro-enzyme processing” (J Biol Chem, 2007).
# Calls of active or inactive are those of the source. No cut-off for these calls is given here. Non-standard residues stand in square brackets, D forms with d. Residues, ends and D or L forms follow the SMILES beside them. *: point of attachment. Phe(4-I) = N[C@@H](Cc1ccc(I)cc1)C(=O)O; CHN2 = [N-]=[N+]=C*
# Tests used:
# Cathepsin B = Cathepsin B (Homo sapiens, UniProt P07858); assay: Inhibition of human recombinant cathepsin B after 10 mins
# Dipeptidyl peptidase 1 [1] = target: T1, Dipeptidyl peptidase 1 (Homo sapiens, UniProt P53634); assay: Inhibition of human recombinant cathepsin C after 10 mins
# T1 sequence (P53634 25-134 limits assumed): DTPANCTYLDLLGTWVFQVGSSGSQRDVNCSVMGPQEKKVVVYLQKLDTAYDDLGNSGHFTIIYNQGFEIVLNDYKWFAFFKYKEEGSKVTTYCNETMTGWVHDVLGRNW
# T1 sequence (P53634 231-394 limits assumed): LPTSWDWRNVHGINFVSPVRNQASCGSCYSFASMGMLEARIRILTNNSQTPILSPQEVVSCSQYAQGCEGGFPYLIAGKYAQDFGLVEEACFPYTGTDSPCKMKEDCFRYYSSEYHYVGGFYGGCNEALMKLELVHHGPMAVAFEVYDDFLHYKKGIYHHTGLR
# T1 sequence (P53634 395-463 limits assumed): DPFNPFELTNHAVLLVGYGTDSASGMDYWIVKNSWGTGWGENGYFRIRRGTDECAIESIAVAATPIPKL
# Procedure, shortened: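 Recombinant human cathepsin C at 1 nM in 25 mM MES pH 6.0, 50 mM NaCl, 5 mM DTT, with 50 μM Gly-Arg-AMC (twice Km). Enzyme preincubated with inhibitor 10 min, then substrate added, at room temperature. Fluorogenic AMC release.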
# Procathepsin L = Procathepsin L (Homo sapiens, UniProt P07711); assay: Inhibition of human recombinant cathepsin L after 10 mins
# Sequence of Procathepsin L (P07711 whole entry): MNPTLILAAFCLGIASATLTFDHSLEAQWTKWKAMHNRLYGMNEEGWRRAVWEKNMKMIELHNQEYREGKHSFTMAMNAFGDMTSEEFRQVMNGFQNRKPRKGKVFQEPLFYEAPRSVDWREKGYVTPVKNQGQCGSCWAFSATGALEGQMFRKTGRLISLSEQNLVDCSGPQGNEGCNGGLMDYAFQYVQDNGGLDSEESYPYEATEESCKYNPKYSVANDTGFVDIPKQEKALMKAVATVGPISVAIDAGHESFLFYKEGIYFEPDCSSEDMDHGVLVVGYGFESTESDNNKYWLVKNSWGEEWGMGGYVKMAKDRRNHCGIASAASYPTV
# Cathepsin S = Cathepsin S (Homo sapiens, UniProt P25774); assay: Inhibition of human recombinant cathepsin S after 10 mins
# Sequence of Cathepsin S (P25774 whole entry): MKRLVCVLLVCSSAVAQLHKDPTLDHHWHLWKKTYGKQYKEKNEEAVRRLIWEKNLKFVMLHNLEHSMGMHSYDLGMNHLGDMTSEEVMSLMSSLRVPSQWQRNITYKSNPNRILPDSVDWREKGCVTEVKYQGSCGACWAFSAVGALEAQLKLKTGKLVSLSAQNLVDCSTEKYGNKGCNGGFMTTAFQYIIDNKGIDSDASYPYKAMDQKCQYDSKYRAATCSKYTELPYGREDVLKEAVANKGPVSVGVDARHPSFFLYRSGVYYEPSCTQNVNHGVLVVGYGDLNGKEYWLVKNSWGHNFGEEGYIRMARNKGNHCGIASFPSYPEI
# Pro-cathepsin H = target: T2, Pro-cathepsin H (Homo sapiens, UniProt P09668); assay: Inhibition of human recombinant cathepsin H after 10 mins
# T2 sequence (P09668 whole entry): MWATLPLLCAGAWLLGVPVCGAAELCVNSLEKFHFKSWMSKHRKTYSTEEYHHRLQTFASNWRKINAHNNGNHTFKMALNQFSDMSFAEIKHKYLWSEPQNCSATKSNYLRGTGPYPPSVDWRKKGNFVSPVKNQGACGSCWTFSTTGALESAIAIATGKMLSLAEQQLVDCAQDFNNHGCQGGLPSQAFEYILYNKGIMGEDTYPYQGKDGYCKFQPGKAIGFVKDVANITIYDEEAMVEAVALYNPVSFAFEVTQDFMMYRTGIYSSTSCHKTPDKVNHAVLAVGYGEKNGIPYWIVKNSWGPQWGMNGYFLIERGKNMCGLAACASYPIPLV
# Cathepsin G [2] = target: T3, Cathepsin G (Mus musculus, UniProt P28293); assay: Inhibition of cathepsin G activation in beta-estradiol differentiated mouse EcoM-G cells after 24 hrs; type: cell-based
# T3 sequence (P28293 whole entry): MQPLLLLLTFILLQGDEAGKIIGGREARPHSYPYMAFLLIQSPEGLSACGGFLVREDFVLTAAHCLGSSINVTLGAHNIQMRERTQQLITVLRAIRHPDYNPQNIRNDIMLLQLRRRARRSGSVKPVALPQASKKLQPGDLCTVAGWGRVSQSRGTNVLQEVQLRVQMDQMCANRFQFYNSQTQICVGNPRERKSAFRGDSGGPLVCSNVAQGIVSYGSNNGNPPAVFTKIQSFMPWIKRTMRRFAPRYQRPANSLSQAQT
# Procedure, shortened: (§1)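 EcoM-G cells (cultures <3 months old) washed and seeded at 0.5×10^6 cells/ml without β-estradiol. After 24 h, compound added in Me₂SO (final 0.5%), then cells differentiated a further 24 h, harvested and lysed. NE assayed with 400 μM MeOSuc-AAPV-AMC, CG with 1 mM Suc-AAPF-pNA (405 nm, 5 min), Pr-3 with 10 μM internally quenched substrate (ex 328/em 393 nm), all from the same lysates. IC50 from four-parameter Hill fit.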
# Neutrophil elastase [3] = target: T4, Neutrophil elastase (Mus musculus, UniProt Q3UP87); assay: Inhibition of neutrophil elastase activation in beta-estradiol differentiated mouse EcoM-G cells after 24 hrs; type: cell-based; procedure, shortened: as §1
# T4 sequence (Q3UP87 whole entry): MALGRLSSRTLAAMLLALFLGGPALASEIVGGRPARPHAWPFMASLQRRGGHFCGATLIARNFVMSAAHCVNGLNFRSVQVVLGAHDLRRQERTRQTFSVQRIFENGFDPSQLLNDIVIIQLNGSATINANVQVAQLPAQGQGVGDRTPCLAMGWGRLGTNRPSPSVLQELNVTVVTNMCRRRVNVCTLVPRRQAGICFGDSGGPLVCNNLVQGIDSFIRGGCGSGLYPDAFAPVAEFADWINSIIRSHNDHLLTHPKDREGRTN
# [4] = target: T5, Cathepsin G (Homo sapiens) (UniProt P08311); assay: Inhibition of human U937 cellular [35S]methionine-labeled cathepsin G binding to aprotinin by aprotinin-agarose silver-stained SDS-PAGE method; type: cell-based; conditions: U-937, in the assay text read “SDS-PAGE fluorography” for “silver-stained SDS-PAGE”
# T5 sequence (whole entry): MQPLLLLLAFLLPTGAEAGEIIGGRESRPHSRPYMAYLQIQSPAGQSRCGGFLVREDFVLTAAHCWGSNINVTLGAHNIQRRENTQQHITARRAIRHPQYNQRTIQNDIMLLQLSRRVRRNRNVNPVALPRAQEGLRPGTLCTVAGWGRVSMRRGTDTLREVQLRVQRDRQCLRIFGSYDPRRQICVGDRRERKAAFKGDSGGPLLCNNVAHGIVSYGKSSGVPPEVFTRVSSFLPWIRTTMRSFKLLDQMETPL
# Cathepsin G [5] = target: T6, Cathepsin G (Homo sapiens, UniProt P08311); assay: Inhibition of cathepsin G in human U937 cells; type: cell-based, U-937
# T6 sequence (P08311 whole entry): T5 sequence (whole entry)
# Myeloblastin [6] = target: T7, Myeloblastin (Homo sapiens, UniProt P24158); assay: Inhibition of proteinase-3 in human U937 cells; type: cell-based, U-937
# T7 sequence (P24158 whole entry): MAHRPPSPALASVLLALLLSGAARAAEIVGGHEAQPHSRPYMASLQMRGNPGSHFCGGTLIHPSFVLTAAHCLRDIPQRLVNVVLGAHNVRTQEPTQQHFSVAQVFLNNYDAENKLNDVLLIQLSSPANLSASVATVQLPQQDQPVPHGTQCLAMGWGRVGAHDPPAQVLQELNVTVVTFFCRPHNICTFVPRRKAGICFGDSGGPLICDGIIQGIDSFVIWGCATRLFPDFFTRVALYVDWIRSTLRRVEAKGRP
# [7] = target: Neutrophil elastase (Mus musculus) (UniProt Q3UP87); assay: Inhibition of neutrophil elastase in mouse EcoM-G cells
# Myeloblastin [8] = target: T8, Myeloblastin (Mus musculus, UniProt Q61096); assay: Inhibition of proteinase-3 activation in beta-estradiol differentiated mouse EcoM-G cells after 24 hrs; type: cell-based; procedure, shortened: as §1
# T8 sequence (Q61096 whole entry): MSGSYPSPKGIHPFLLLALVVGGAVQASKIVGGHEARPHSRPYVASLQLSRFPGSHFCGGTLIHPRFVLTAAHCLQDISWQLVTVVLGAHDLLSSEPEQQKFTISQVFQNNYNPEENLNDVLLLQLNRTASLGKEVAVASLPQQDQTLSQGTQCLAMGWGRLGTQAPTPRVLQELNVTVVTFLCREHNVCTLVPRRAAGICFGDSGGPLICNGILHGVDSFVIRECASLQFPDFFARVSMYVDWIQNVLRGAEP
# Neutrophil elastase [9] = target: T9, Neutrophil elastase (Homo sapiens, UniProt P08246); assay: Blockade of neutrophil elastase processing in human U937 cells after 7 days by fluorogenic substrate cleavage assay; type: cell-based, U-937
# T9 sequence (P08246 whole entry): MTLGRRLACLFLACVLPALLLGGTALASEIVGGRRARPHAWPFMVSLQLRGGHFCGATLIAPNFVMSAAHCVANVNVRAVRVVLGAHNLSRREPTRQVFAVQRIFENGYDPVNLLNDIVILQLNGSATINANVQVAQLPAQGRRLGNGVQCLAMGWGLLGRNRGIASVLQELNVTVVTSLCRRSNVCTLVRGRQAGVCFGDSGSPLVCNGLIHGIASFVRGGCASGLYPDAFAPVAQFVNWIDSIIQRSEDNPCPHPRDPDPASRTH
# Procedure, shortened: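 U937 seeded at 1×10^5 cells/ml with vehicle or inhibitor, passaged and diluted 10-fold into fresh medium with compound on days 3 and 5, harvested day 7. Cells washed and lysed in 20 mM Tris pH 7.5, 100 mM NaCl, 0.2% NP-40. NE rate measured with 400 μM MeOSuc-AAPV-AMC (ex 370/em 450 nm, 10 min). % inhibition vs vehicle, four wells per point.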
# Cathepsin G [10] = target: T6, Cathepsin G; assay: Blockade of cathepsin G processing in human U937 cells by densitometry; type: cell-based, U-937
# Procedure, shortened: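 U937 cells washed, plated at 2×10^6 cells/ml in methionine/glutamine-free RPMI, inhibitor or 0.5% Me₂SO added during 30 min starvation, pulsed with [³⁵S]methionine (10 μCi/ml) 30 min, re-seeded in complete medium with inhibitor and chased 3 h. Lysates bound to aprotinin-agarose 1 h at room temperature, SDS-PAGE and fluorography. CG band quantitated by densitometry as % inhibition vs vehicle.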
# U-937 [11] = assay: Cytotoxicity against human U937 cells at 1 uM after 72 hrs annexin-V propidium iodide method; type: functional
# Procedure, shortened: (§2)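 U937 plated at 0.4×10^6 cells/ml, compound in Me₂SO (final 0.5%). Cells harvested and re-seeded every 24 h in medium with freshly added inhibitor, for 72 h. Viability by annexin V-FITC/propidium iodide two-colour flow cytometry; cells negative for both stains counted viable.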
# Dipeptidyl peptidase 1 [12] = target: T1, Dipeptidyl peptidase 1; assay: Inhibition of cathepsin C in human U937 cells at 1 uM after 24 hrs; type: cell-based; conditions: U-937
# Procedure, shortened: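 U937 at 0.4×10^6 cells/ml exposed 24 h to compound (final Me₂SO 0.5%), washed, lysed in 25 mM MES pH 6.0, 50 mM NaCl, 5 mM DTT, 0.2% NP-40. Protein-normalised lysate diluted 1:10 and assayed with 50 μM Gly-Arg-AMC (twice Km) at room temperature. Residual cathepsin C activity.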
# U-937 [13] = assay: Cytotoxicity against human U937 cells at 30 uM after 72 hrs annexin-V propidium iodide method; type: functional; procedure, shortened: as §2
Compound,IC50 (Cathepsin B),IC50 (Dipeptidyl peptidase 1 [1]),IC50 (Procathepsin L),IC50 (Cathepsin S),IC50 (Pro-cathepsin H),IC50 (Cathepsin G [2]),IC50 (Neutrophil elastase [3]),IC50 (Myeloblastin [8]),IC50 (Cathepsin G [10]),other results
CCC[C@H](NC(=O)C(CC(C)C)NC(=O)c1ccc(-c2ccc(I)cc2)cc1)C(=O)[CH-][N+]#N (some centres undefined),65 nM,450 nM,10 nM,9 nM,–,–,–,–,–,–
CC(C)C[C@H](NC(=O)[C@H]1O[C@@H]1C(=O)O)C(=O)NCCCCN=C(N)N [E-64],10 nM,770 nM,13 nM,7 nM,190 nM,–,–,–,–,–
N#C[C@]1(NC(=O)C(N)Cc2cncs2)C[C@H]1c1ccccc1 (some centres undefined),–,790 nM,–,–,–,> 50000 nM,7930 nM,–,–,–
CCC[C@@H](NC(=O)N1C(=O)C(CC)(CC)[C@@H]1Oc1ccc(C(=O)N2CCN(C)CC2)cc1)c1ccc2c(c1)OCO2,–,–,–,–,–,–,–,–,–,Activity [4]: inactive
[N-]=[N+]=CC(=O)[C@H](Cc1ccc(I)cc1)NC(=O)CN (H-Gly-[Phe(4-I)]-CHN2),2940 nM,1 nM,29500 nM,> 50000 nM,9800 nM,–,–,–,–,IC50 (Cathepsin G [5]): > 50000 nM; IC50 (Myeloblastin [6]): > 50000 nM; IC50 [7]: > 50000 nM
CC(C)C[C@@H](NC(=O)N1CCOCC1)C(=O)N[C@@H](/C=C/S(=O)(=O)c1ccccc1)CCc1ccccc1,1360 nM,> 10000 nM,–,1 nM,–,39800 nM,25500 nM,21200 nM,–,–
N#C[C@@]1(NC(=O)C(N)Cc2sccc2F)C[C@@H]1c1ccccc1 (some centres undefined),> 50000 nM,–,15500 nM,33400 nM,> 50000 nM,690 nM,150 nM,150 nM,90 nM,IC50 (Cathepsin G [5]): > 10000 nM; IC50 (Neutrophil elastase [9]): 170 nM; IC50 [7]: > 10000 nM
CS(=O)(=O)C[C@H](N[C@@H](c1ccc(Br)cc1)C(F)(F)F)C(=O)NC1(C#N)CC1,280 nM,> 10000 nM,430 nM,10 nM,> 50000 nM,> 50000 nM,> 50000 nM,–,> 50000 nM,–
C[C@H](N)C(=O)N[C@@H](Cc1ccc(I)cc1)C(=O)C=[N+]=[N-],–,–,–,–,–,–,–,–,–,Activity [4]: Active; Activity (U-937 [11]): 32%; inhibition (Dipeptidyl peptidase 1 [12]): 99.6%
CCOC(=O)[C@H]1O[C@@H]1C(=O)N[C@@H](CC(C)C)C(=O)NCCC(C)C [ALOXISTATIN],–,–,–,–,–,> 10000 nM,> 10000 nM,> 10000 nM,1100 nM,–
[N-]=[N+]=CC(=O)[C@H](Cc1ccccc1)NC(=O)CN (H-Gly-Phe-CHN2),–,–,–,–,–,–,–,–,–,Activity (U-937 [11]): 32%; inhibition (Dipeptidyl peptidase 1 [12]): 100%
N#C[C@]1(NC(=O)[C@@H](N)Cc2ccccc2F)C[C@H]1c1ccccc1,> 3000 nM,> 220 nM,560 nM,1600 nM,–,17600 nM,5490 nM,4550 nM,1200 nM,IC50 (Neutrophil elastase [9]): 1900 nM
"N#C[C@]1(NC(=O)C(N)Cc2cccs2)C[C@H]1c1ccccc1.O=C(O)C(F)(F)F (single isomer, unassigned)",> 50000 nM,> 30000 nM,> 50000 nM,> 50000 nM,> 50000 nM,> 50000 nM,> 50000 nM,> 50000 nM,> 50000 nM,IC50 (Neutrophil elastase [9]): > 30000 nM; Activity (U-937 [13]): 98%
N#[N+][CH-]C(=O)[C@H](Cc1ccccc1)NC(=O)CN,> 30000 nM,51 nM,25500 nM,–,29000 nM,–,–,–,–,–
Cc1cc(C)cc(CC(NC(=O)C(c2ccccc2)c2ccccc2)C(=O)NCC#N)c1 (centres undefined),40 nM,–,90 nM,470 nM,–,> 50000 nM,> 50000 nM,–,–,–
